Test results taken from paper PMC12679438 (RSC Advances, 2025).
Entries after “also recorded” stand apart in the source; their conditions may differ. Read-outs that look alike come from different tables or passages of the source.

Experiments:
[1] = tested on: CCRF-CEM; experiment: MTS cytotoxicity assay, 72 h, CCRF-CEM; type: cell-based, human
Procedure, shortened: (§1)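 Human lines were kept at 37 °C, 5% CO2 in recommended medium plus 10% FCS, penicillin–streptomycin, 2 mM glutamine, 1 mM bicarbonate, 1 mM pyruvate and 20 mM HEPES, and were mycoplasma-tested biweekly. Cells were exposed to test compound for 72 h on a robotic screening platform, then read by MTS. DMSO-treated cells were the negative control. IC50 came from dose–response curves, mean of ≥6 replicates.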

[2] = tested on: U2OS; experiment: MTS cytotoxicity assay, 72 h, U2OS; type: cell-based, human
Procedure, shortened: as §1

[3] = tested on: RAMOS; experiment: MTS cytotoxicity assay, 72 h, RAMOS; type: cell-based, human
Procedure, shortened: as §1

[4] = tested on: A549; experiment: MTS cytotoxicity assay, 72 h, A549; type: cell-based, human; conditions: read-out: IC50 A549
Procedure, shortened: as §1

[5] = tested on: Jurkat; experiment: MTS cytotoxicity assay, 72 h, Jurkat; type: cell-based, human
Procedure, shortened: as §1

[6] = tested on: K562; experiment: MTS cytotoxicity assay, 72 h, K562; type: cell-based, human; conditions: read-out: IC50 K562
Procedure, shortened: as §1

[7] = tested on: HCT116; experiment: MTS cytotoxicity assay, 72 h, HCT116; type: cell-based, human; conditions: read-out: IC50 HCT116
Procedure, shortened: as §1

[8] = tested on: HCT116-p53; experiment: MTS cytotoxicity assay, 72 h, HCT116-p53; type: cell-based, human
Procedure, shortened: as §1

[9] = tested on: MRC-5; experiment: MTS cytotoxicity assay, 72 h, MRC-5 fibroblasts; type: cell-based, human; conditions: read-out: IC50 MRC-5
Procedure, shortened: as §1

[10] = molecular target: Recombinant BTK (Homo sapiens, UniProt Q06187); experiment: In vitro biochemical kinase assay
Recombinant BTK, sequence (Q06187 whole entry): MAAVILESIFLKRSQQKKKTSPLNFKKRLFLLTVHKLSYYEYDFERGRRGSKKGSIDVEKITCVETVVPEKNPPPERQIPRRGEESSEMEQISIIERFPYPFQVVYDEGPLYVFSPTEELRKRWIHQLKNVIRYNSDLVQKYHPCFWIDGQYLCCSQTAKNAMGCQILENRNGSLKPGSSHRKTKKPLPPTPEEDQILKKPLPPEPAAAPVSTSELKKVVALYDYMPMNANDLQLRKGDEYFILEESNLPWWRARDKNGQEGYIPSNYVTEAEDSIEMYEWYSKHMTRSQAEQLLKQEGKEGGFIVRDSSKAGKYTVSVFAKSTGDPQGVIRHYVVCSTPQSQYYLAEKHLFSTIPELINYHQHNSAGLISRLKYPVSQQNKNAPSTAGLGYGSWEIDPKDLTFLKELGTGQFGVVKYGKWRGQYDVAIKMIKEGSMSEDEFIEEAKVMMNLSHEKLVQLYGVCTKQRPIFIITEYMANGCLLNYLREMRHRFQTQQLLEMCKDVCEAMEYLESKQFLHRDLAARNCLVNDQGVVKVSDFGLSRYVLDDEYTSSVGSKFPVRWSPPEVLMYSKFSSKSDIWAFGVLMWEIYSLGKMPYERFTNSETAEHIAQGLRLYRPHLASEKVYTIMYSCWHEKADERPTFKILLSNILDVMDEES

[11] = tested on: BJ; experiment: MTS cytotoxicity assay, 72 h, BJ fibroblasts; type: cell-based, human
Procedure, shortened: as §1

[12] = tested on: malignant T-cell lines; conditions: cited from earlier work
[13] = molecular target: T1, Recombinant ITK (Homo sapiens, UniProt Q08881); experiment: In vitro biochemical kinase assay
T1 sequence (Q08881 1-620): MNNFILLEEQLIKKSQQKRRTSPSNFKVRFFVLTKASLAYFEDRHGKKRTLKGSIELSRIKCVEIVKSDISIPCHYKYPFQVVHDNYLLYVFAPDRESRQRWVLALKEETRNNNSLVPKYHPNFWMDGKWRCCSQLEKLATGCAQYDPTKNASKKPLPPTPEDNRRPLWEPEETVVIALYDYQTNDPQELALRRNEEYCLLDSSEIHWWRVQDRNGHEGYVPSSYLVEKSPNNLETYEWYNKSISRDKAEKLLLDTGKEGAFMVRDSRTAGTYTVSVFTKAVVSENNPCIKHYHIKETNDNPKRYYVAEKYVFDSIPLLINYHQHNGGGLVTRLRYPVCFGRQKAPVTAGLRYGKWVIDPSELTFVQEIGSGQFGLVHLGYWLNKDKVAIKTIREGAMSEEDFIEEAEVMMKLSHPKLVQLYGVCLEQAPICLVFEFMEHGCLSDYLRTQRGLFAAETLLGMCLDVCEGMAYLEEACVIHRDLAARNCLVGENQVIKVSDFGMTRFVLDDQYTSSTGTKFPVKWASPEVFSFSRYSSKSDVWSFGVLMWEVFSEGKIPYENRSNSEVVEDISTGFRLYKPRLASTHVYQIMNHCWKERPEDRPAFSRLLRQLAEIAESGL

[14] = tested on: p-ITK (Tyr551/Tyr511); experiment: Western blot of ITK phosphorylation in PHA-stimulated Jurkat cells; type: cell-based, human
Procedure, shortened: (§2)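 Jurkat cells at 0.5 × 10^6 per mL were stimulated with PHA 5 µg per mL in RPMI/10% FCS for 15 min, then given test compound at 10, 2.25 or 0.62 µM for 24 h. Controls were 0.1% DMSO and unstimulated cells. RIPA lysates (30 µg) were run on 10% SDS-PAGE and probed for p-ITK/BTK (Tyr551/Tyr511), ITK, p-ERK1/2 (Thr202/Tyr204), ERK1/2 and GAPDH using fluorescent secondaries. Phospho/total ratios were normalised to GAPDH.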

[15] = tested on: p-ERK1/2 (Thr202/Tyr204); experiment: Western blot of ERK1/2 phosphorylation in PHA-stimulated Jurkat cells; type: cell-based, human
Procedure, shortened: as §2

[16] = MTS cytotoxicity assay, statements over groups of cell lines of the panel; type: cell-based, human; conditions: human
Procedure, shortened: as §1

[17] = tested on: panel of human cell lines; experiment: as above; type: cell-based; conditions: stated together in the text; for IC50 / cytotoxicity in fibroblast cells: non-cancerous fibroblasts (BJ, MRC-5)
Procedure, shortened: as §1

[18] = ITK/BTK null, MTS, 72 h, mean of ≥6 replicates
[19] = Homo sapiens, CCRF-CEM, read-out: IC50 CCRF-CEM
[20] = Homo sapiens, U2OS, read-out: IC50 U2OS
[21] = Homo sapiens, Ramos, read-out: IC50 RAMOS
[22] = Homo sapiens, Jurkat, read-out: IC50 Jurkat
[23] = Homo sapiens, read-out: IC50 HCT116-p53
[24] = Homo sapiens, BJ, read-out: IC50 BJ
[25] = BJ and MRC-5 non-cancerous fibroblast cell lines

| Molecule | IC50 [1, 19] | IC50 [2, 20] | IC50 [3, 21] | IC50 ([4]; Homo sapiens, A549, 72 h) | IC50 [5, 22] | IC50 ([6]; Homo sapiens, K562, 72 h) | IC50 ([7]; Homo sapiens, HCT-116, 72 h) | IC50 [8, 23] | IC50 ([9]; Homo sapiens, MRC5, 72 h) | IC50 [11, 24] | IC50 / cytotoxicity in fibroblast cells [17] | further results |
| --- | --- | --- | --- | --- | --- | --- | --- | --- | --- | --- | --- | --- |
| 1-(6-(3,5-difluorophenyl)-3-oxo-2,3-dihydropyridazin-4-yl)-N-(furan-2-ylmethyl)azetidine-3-carboxamide [Compound 22] | – | – | – | – | – | – | – | – | – | – | – | IC50 ([1]; read-out: IC50 CCRF-CEM, ITK positive, MTS, mean of ≥6 replicates): 18.5 µM; IC50 ([2]; read-out: IC50 U2OS, ITK/BTK null, MTS, mean of ≥6 replicates): 36.2 µM; IC50 ([3]; read-out: IC50 RAMOS, BTK positive, MTS, mean of ≥6 replicates): 22.3 µM; IC50 [4, 18]: > 50 µM; IC50 ([5]; read-out: IC50 Jurkat, ITK positive, MTS, mean of ≥6 replicates): 11.2 µM; IC50 ([6]; BTK positive, MTS, 72 h, mean of ≥6 replicates): 21.4 µM; IC50 [7, 18]: 40.3 µM; IC50 ([8]; read-out: IC50 HCT116-p53, ITK/BTK null, MTS, mean of ≥6 replicates): 41.2 µM; IC50 ([9]; Non-cancer fibroblasts, MTS, 72 h, mean of ≥6 replicates): > 50 µM; BTK inhibition (in words) ([10]; ADP-Glo, 0–10 µM range): partial BTK inhibition; also recorded: partial activity against BTK; maximal inhibition of BTK ([10]; at 10 µM): ≤ 50%; IC50 ([10]; read-out: IC50 BTK activity, ADP-Glo, 0–10 µM range): > 10 µM; IC50 ([11]; read-out: IC50 BJ, Non-cancer fibroblasts, MTS, mean of ≥6 replicates): > 50 µM |
| COc1cc(C)c(Sc2cnc(NC(=O)c3ccc(CNC(C)C(C)(C)C)cc3)s2)cc1C(=O)N1CCN(C(C)=O)CC1 (stereo not drawn) [BMS-509744] | – | – | – | – | – | – | – | – | – | – | – | effect in malignant T-cell lines [12]: induced pro-apoptotic signaling and G2/M cell cycle arrest |
| O=C(Nc1ccccc1)C1CN(c2cc(-c3cccc(F)c3)n[nH]c2=O)C1 [Compound 9, 1-(6-(3-fluorophenyl)-3-oxo-2,3-dihydropyridazin-4-yl)-N-phenylazetidine-3-carboxamide] | 19.5 µM | > 50 µM | 9.58 µM | > 50 µM | 37.6 µM | > 50 µM | > 50 µM | > 50 µM | 43.2 µM | > 50 µM | inactive | IC50 [13]: 0.87 µM; total ITK level ([14]; PHA-stimulated Jurkat cells, 10 µM, 24 h): modest reduction; p-ITK (Tyr551/Tyr511) level ([14]; PHA-stimulated Jurkat cells, 10, 2.25, 0.62 µM for 24 h): reduced phosphorylation; also recorded: concentration-dependent decrease; also recorded: concentration-dependent significant reduction; p-ITK/ITK ratio (densitometry) ([14]; all concentrations tested, normalized to GAPDH): significant reduction; p-ERK1/2 (Thr202/Tyr204) level ([15]; PHA-stimulated Jurkat cells, 10 µM (highest concentration), 24 h): reduced phosphorylation; also recorded: significant decrease; p-ERK/ERK ratio (densitometry) ([15]; highest tested concentration, normalized to GAPDH): significant decrease; BTK inhibition (in words) ([10]; ADP-Glo, 0–10 µM range): no measurable BTK inhibition; also recorded: no BTK inhibitory effect was observed; also recorded: absence of BTK activity; IC50 at 72 h [16, 25]: > 50 µM; IC50 / cytotoxicity in non-ITK/BTK (ITK-null) cancer lines ([17]; A549, HCT116, HCT116-p53, U2OS): inactive |
| O=C(NCC(F)(F)F)C1CN(c2cc(-c3ccc(Cl)cc3)n[nH]c2=O)C1 [Compound 38, 1-(6-(4-chlorophenyl)-3-oxo-2,3-dihydropyridazin-4-yl)-N-(2,2,2-trifluoroethyl)azetidine-3-carboxamide] | 29.9 µM | > 50 µM | > 50 µM | > 50 µM | 44.9 µM | > 50 µM | > 50 µM | > 50 µM | > 50 µM | > 50 µM | No significant cytotoxicity | – |
| O=C(NCC(F)(F)F)C1CN(c2cc(-c3ccc(F)cc3F)n[nH]c2=O)C1 [Compound 39, 1-(6-(2,4-difluorophenyl)-3-oxo-2,3-dihydropyridazin-4-yl)-N-(2,2,2-trifluoroethyl)azetidine-3-carboxamide] | 26.8 µM | > 50 µM | > 50 µM | > 50 µM | > 50 µM | > 50 µM | > 50 µM | > 50 µM | > 50 µM | > 50 µM | No significant cytotoxicity | – |
| O=C(c1ccc(F)cc1)C1CN(c2cc(-c3ccncc3)n[nH]c2=O)C1 [Compound 52, 4-(3-(4-fluorobenzoyl)azetidin-1-yl)-6-(pyridin-4-yl)pyridazin-3(2H)-one] | > 50 µM | > 50 µM | 13.2 µM | > 50 µM | 20.7 µM | > 50 µM | > 50 µM | > 50 µM | > 50 µM | > 50 µM | – | IC50 at 72 h ([16]; A549, HCT116, HCT116-p53 and U2OS ITK-null cancer cell lines): > 50 µM; IC50 at 72 h [16, 25]: > 50 µM |
| C=CC(=O)N1CCC[C@@H](n2nc(-c3ccc(Oc4ccccc4)cc3)c3c(N)ncnc32)C1 [ibrutinib, reference compound] | – | – | – | – | – | – | – | – | – | – | – | inhibition of ITK activity (assay validation) ([13]; ibrutinib 100 µM, vs. DMSO control): significant inhibition |
